MPTP block: permeability transition pore inhibition | inhibition, % at 10 µM | isolated mouse mitochondria, Ca2+ swelling absorbance, 30 min | 1.4% of 360,000 active;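 active = inhibition of 50% or more, scaled per plate between neutral and stimulator controls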;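 also: 0% = DMSO wells given calcium and 100% = 1 mM EGTA wells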
DTT redox prof: compounds producing H2O2 with reducing agent – biochemical, NIH compound library profiling, artefact control for MLSCN library redox annotation, primary screen. 0.03% of 200,000 active. DTT-dependent redox cycling H2O2, phenol red/HRP absorbance; 100% = 100 µM peroxide control, 0% = buffer. activation, % at 10 µM;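 active = activation of at least 50% relative to the plate's high and low controls in the primary single-dose screen; inactive = activation below 50%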;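 also: compound incubated with DTT at 0.8 mM final as the reducing agent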
Lmaj promast: inhibitors of Leishmania major promastigote growth. Leishmania major promastigotes, resazurin fluorescence viability. inhibition, % at 10 µM. AID 1063. 9% of 200,000 active; in the data active = inhibition above about 50%;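 also: promastigotes grown with compound for 44 hours at 28 °C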
Lipid droplet: modulators of hepatic lipid droplet formation; AML12 mouse hepatocytes, oleate lipid droplets, BODIPY imaging; inhibition, % at 6.5 µM; 0.4% of 240,000 active; AID 1656;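 active = lipid droplet intensity inhibited by at least 50%, with more than 500 cells counted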
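material = mouse AML12 hepatocyte cell line, fixed after treatment | also added = 100 µM oleic acid challenge | doses = compound at 6.5 µM only | schedule = overnight exposure | technique = Image-based BODIPY and DAPI two-channel analysis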
T cruzi repl: T. cruzi replication inhibition; T. cruzi beta-gal in NIH3T3, luminescence, 90 h; inhibition, % (test concentration not listed); 1.4% of 300,000 active; AID 1885;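 active = mean inhibition across valid replicates above about 55%, limit read from the data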;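 also: signal also drops with host cell toxicity which is not excluded here; 0% = plate median of DMSO wells and 100% = zero luminescence signal; higher percent means less beta-gal luminescence so fewer parasites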
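Incubation – ≥90 h infection period, 3 h prior cell attachment · System – NIH/3T3 fibroblasts plus reporter T. cruzi · Doses – compound pinned at 50 nL/well, DMSO · Read-out basis – percent inhibition of parasite-derived β-gal signal · Signal – luminescent β-galactosidase signal after 60 min lysis · Also added – 5000 T. cruzi trypomastigotes/well · Medium – Low-serum DMEM with 2% FBS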
MPTP counter: mitochondrial membrane potential, counter-screen; isolated mitochondria, Rhodamine 123 fluorescence; inhibition, % at 10 µM; 78% of 5,000 active; AID 624504; shares compounds with MPTP block; in the data active = inhibition above about 22%;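 also: 0% = DMSO vehicle and 100% = positive control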
MPTP abs DR: dose response confirmation of mitochondrial permeability transition pore inhibitors; IC50, µM; AID 651561; 58% of 780 active; isolated mitochondria swelling, absorbance; shares compounds with MPTP block; in the data active = IC50 below about 20 µM
MPTP counter DR: counter-screen for mitochondrial permeability transition pore inhibitors, dose response | shares compounds with MPTP block | AID 651564 | IC50, µM | isolated mitochondria counterscreen, fluorescence read-out | 49% of 780 active; in the data active = IC50 below about 80 µM
* marks the source's active call; other numbers are inactive results. Many of the other results were omitted from the sample, so hits are more common in it than they were.

CCOC(=O)Cn1nc(C)c(NC(=O)c2ccc(Cl)c([N+](=O)[O-])c2)c1C was read as MPTP block 61*, DTT redox prof 0, Lmaj promast 12, Lipid droplet -6, T cruzi repl -5 and MPTP counter 77*.
For COC(=O)c1ccsc1NC(=O)CN1CCN(Cc2ccc3c(c2)OCO3)CC1 the results were MPTP block -2, DTT redox prof -5, Lmaj promast 8 and T cruzi repl 36.
For NNC(=O)C1CC1c1ccc(Cl)cc1 (stereo not drawn) the results were MPTP block -1, DTT redox prof 0, Lmaj promast -3, Lipid droplet 0 and T cruzi repl 9.
Screening CC(C)[C@H](NC(=O)c1ccccc1)C(=O)OCC(=O)NCCc1ccc(F)cc1 returned MPTP block 2, DTT redox prof 0, Lmaj promast 1, Lipid droplet 2 and T cruzi repl 8.
For COc1ccc(OCC(O)CNC(C)c2ccccc2)cc1 (stereo not drawn) the results were MPTP block 0, Lipid droplet -14 and T cruzi repl 12.
For CC1CCCC12NC(=O)NC2=O (stereo not drawn) the results were MPTP block 1.
`O=[N+]([O-])c1cccc(N/N=C/c2cc([N+](=O)[O-])ccc2O)c1` gave MPTP block 64*, DTT redox prof -1, Lmaj promast -2, Lipid droplet -3, T cruzi repl 10 and MPTP counter 61*.
`O=C(Nc1cccc(C(F)(F)F)c1)NC1CCCCC1` gave MPTP block 93*, DTT redox prof -8, Lmaj promast 4, Lipid droplet -30, T cruzi repl 15 and MPTP counter 119*.
`FC(F)Oc1ccc(NC(=S)NNc2ccnc3cc(Cl)ccc23)cc1` gave MPTP block 101*, DTT redox prof 0, Lmaj promast 5, Lipid droplet 6, T cruzi repl -7 and MPTP counter 65*.
Screening O=C(NCCN1CCc2ccccc2C1)Nc1ccc([N+](=O)[O-])cc1 returned MPTP block 94*, DTT redox prof -3, Lmaj promast 10, Lipid droplet -3, T cruzi repl 1 and MPTP counter 84*.
For COC(=O)Cc1ccc(NC(=S)NCCSc2ccc(Cl)cc2)cc1 the results were MPTP block 63*, Lipid droplet -8, T cruzi repl 12 and MPTP counter 77*.
Cc1ccc(CNc2nc(Cl)c(C#N)s2)cc1 was read as MPTP block 67*, DTT redox prof -2, Lmaj promast 2, Lipid droplet 2, T cruzi repl 14 and MPTP counter 77*.
`CC(C)c1c(O)ccc2c1CC[C@H]1C(C)(C)CCC[C@]21C` gave MPTP block 98*, MPTP counter 11, MPTP abs DR inactive and MPTP counter DR 16*.
Screening Cc1cc(OCCn2cnc3ccccc3c2=O)cc(C(C)C)c1 returned MPTP block -1, DTT redox prof 0, Lmaj promast 4, Lipid droplet -3 and T cruzi repl 28.
`O=C(NCCN1CCOCC1)c1cc(-c2ccccc2)nc2ccccc12` gave MPTP block 0.
For CCCOC1CCCN(Cc2nc(-c3ccc(C(=O)OC)cc3)no2)C1 (stereo not drawn) the results were MPTP block 1, Lipid droplet -10 and T cruzi repl 29.
Screening COc1ccc(Cc2noc(CN3CCCC(OCc4ccccn4)C3)n2)cc1OC (stereo not drawn) returned MPTP block 2, DTT redox prof -1, Lmaj promast -4, Lipid droplet -18 and T cruzi repl 2.
For Cc1ccc(Cl)cc1NC(=O)c1cc2ccccc2cc1O the results were MPTP block 99*, Lipid droplet -26, T cruzi repl 16 and MPTP counter 74*.
NS(=O)(=O)c1ccc(NC(CNS(=O)(=O)c2ccccc2)c2ccccc2)cc1 (stereo not drawn) was read as MPTP block -1, DTT redox prof -2, Lmaj promast 4, Lipid droplet -7 and T cruzi repl -4.
CCC1Oc2ccc(C)cc2N(CC(=O)N2CCOCC2)C1=O (stereo not drawn) was read as MPTP block -2, Lipid droplet -8 and T cruzi repl -4.
Screening Cc1ccc(C(C)C)cc1NC(=O)Nc1ccc([N+](=O)[O-])cc1 returned MPTP block 84*, Lipid droplet 16, T cruzi repl 51 and MPTP counter 79*.
`Cc1ccc(F)cc1CNC(=O)C1CCC(=O)N(CCCN2CCCC2=O)C1` (stereo not drawn) gave MPTP block -2, Lipid droplet 19 and T cruzi repl -8.
`Cc1ccc(C(=O)N2c3ccccc3Sc3ccccc32)cc1` gave MPTP block -2.
O=C(NCCN1CCN(Cc2ccccc2)CC1)Nc1cc(Cl)cc(Cl)c1 was read as MPTP block 85*, Lipid droplet -1, T cruzi repl 30 and MPTP counter 96*.
O=C(Nc1ccc(Cl)cc1)Nc1ccc(N2CCCC2)c(S(=O)(=O)Nc2ccccc2Cl)c1 was read as MPTP block 98*, DTT redox prof 0, Lmaj promast 100*, Lipid droplet -22, T cruzi repl 47 and MPTP counter 48*.
Screening CNC(=S)N/N=C/c1cccc(OCc2ccccc2F)c1 returned MPTP block 70*, DTT redox prof -1, Lmaj promast 39, Lipid droplet 35, T cruzi repl 4 and MPTP counter 28*.
Screening O=C(NCc1ccccn1)Nc1ccc(Cl)c(Cl)c1 returned MPTP block 51*, DTT redox prof 0, Lmaj promast 0, Lipid droplet -4, T cruzi repl 0 and MPTP counter 85*.
For CC(C)COC(=O)NCCCOC(=O)Nc1ccccc1 the results were MPTP block -3, DTT redox prof 0, Lmaj promast 8 and T cruzi repl -10.
Screening CNc1cncc(-c2cnn(CC(C)C)c2)n1 returned MPTP block 0.
`O=S(=O)(NCC(Nc1ccc(Cl)cc1)c1ccccc1)c1ccccc1` (stereo not drawn) gave MPTP block 75*, DTT redox prof 0, Lmaj promast 13, Lipid droplet -15, T cruzi repl 8 and MPTP counter 87*.
For OC(CN1CCN(c2cccc(C(F)(F)F)c2)CC1)c1c[nH]c2ccccc12 (stereo not drawn) the results were MPTP block 53*, DTT redox prof 1, Lmaj promast 41, T cruzi repl 19, MPTP counter -22, MPTP abs DR >100 and MPTP counter DR 72*.
Screening COc1ccc(CC(=O)Nc2cccc(SC)c2)cc1OC returned MPTP block 54*, DTT redox prof -1, Lmaj promast 2, Lipid droplet -6, T cruzi repl -1 and MPTP counter 42*.
